# Reference: ChEMBL document CHEMBL4270573, “Novel nicotinoyl pyrazoline derivates bearing N-methyl indole moiety as antitumor agents: Design, synthesis and evaluation” (Eur J Med Chem, 2018)
# Calls of active or inactive are those of the source. No cut-off for these calls is given here.
# Assays:
# [1] = test system: MCF7; test: Growth inhibition of human MCF7 cells after 48 hrs by MTT assay; format: functional; details: MCF7, 48 h
# Method in brief: (§1)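 Proliferation read-out; GI50 taken as the concentration giving 50% reduction of cancer cell proliferation.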
# [2] = Cytotoxicity against HEK293T cells assessed as reduction in cell viability after 48 hrs by MTT assay; format: cell-based, HEK-293T; details: human
# [3] = test system: A549; test: Growth inhibition of human A549 cells after 48 hrs by MTT assay; format: functional; details: A549, 48 h; method in brief: as §1
# [4] = Inhibition of porcine brain tubulin polymerization measured over 30 mins; design: species or system Sus scrofa
# [5] = test system: HepG2; test: Growth inhibition of human HepG2 cells after 48 hrs by MTT assay; format: functional; details: HepG2, 48 h; method in brief: as §1
# [6] = test system: HeLa; test: Growth inhibition of human HeLa cells after 48 hrs by MTT assay; format: functional; method in brief: as §1
# [7] = biological target: T1, Tubulin (Homo sapiens) (UniProt P68371+Q9H4B7+P0DPH7+P68366+Q13509+Q71U36+P04350+Q3ZCM7+P07437+P68363+Q9BQE3+Q6PEY2+Q13885+Q9BVA1+Q9BUF5); test: Inhibition of tubulin polymerization in human HepG2 cells assessed as abnormal microtubule network formation at 0.04 uM after 12 hrs by DAPI staining based immunofluorescence confocal laser scanning microscopic analysis; format: cell-based
# [8] = biological target: T1, Tubulin (Homo sapiens); test: Inhibition of tubulin polymerization in human HeLa cells assessed as abnormal microtubule network formation at 0.04 uM after 12 hrs by DAPI staining based immunofluorescence confocal laser scanning microscopic analysis; format: cell-based
# [9] = test system: HeLa; test: Antitumor activity against human HeLa cells xenografted in nude mouse assessed as loose and irregular arrangement of tumor cells at 10 mg/kg, ip after 14 days by hematoxylin and eosin staining based microscopic analysis; format: functional, organism-based
# Method in brief: (§2)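 Excised tumours and heart, liver, kidney and spleen were H&E-stained and examined microscopically. Tumour scoring covered cell arrangement and necrosis. Organ scoring covered inflammatory infiltration, edema, necrosis and cell morphology.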
# [10] = species on record: Bos taurus; test: Inhibition of colchicine binding to calf brain tubulin preincubated for 1 hr followed by colchicine addition measured after 1 hr by UPLC-MS/MS analysis
# [11] = test system: HeLa; test: Antitumor activity against human HeLa cells xenografted in nude mouse assessed as tumor weight at 10 mg/kg, ip after 14 days (reference value: 1.54 g); format: functional
# [12] = test system: HeLa; test: Antitumor activity against human HeLa cells xenografted in nude mouse assessed as tumor volume at 10 mg/kg, ip after 14 days (reference value: 2292.17 mm3); format: functional
# [13] = test system: HeLa; test: Antitumor activity against human HeLa cells xenografted in nude mouse assessed as necrosis of tumor cells at 10 mg/kg, ip after 14 days by hematoxylin and eosin staining based microscopic analysis; format: functional, organism-based; method in brief: as §2
Compound,GI50 [1] [µM],CC50 at 48 h [2] [µM],GI50 [3] [µM],IC50 [4] [µM],GI50 [5] [µM],GI50 [6] [µM],inhibition [7],inhibition [8],Activity [9],inhibition [10],Activity [11] [g],Activity [12] [mm3],Activity [13]
COc1ccc2c(c1)c(C1CC(c3ccc(Cl)cc3)=NN1C(=O)c1ccc(OC)nc1)cn2C (configuration not stated),3.71,> 300,3.39,15.6,2.08,2.26,,,,,,,
Cn1cc(C2CC(c3ccccc3)=NN2C(=O)c2ccc(Cl)nc2)c2ccccc21 (configuration not stated),9.25,> 300,8.46,31.7,7.91,8.31,,,,,,,
COc1ccc(C2=NN(C(=O)c3cccnc3)C(c3cn(C)c4ccc(Br)cc34)C2)cc1 (configuration not stated),1.56,> 300,1.19,4.5,0.54,0.89,,,,,,,
COc1ccc2c(c1)c(C1CC(c3ccc(F)cc3)=NN1C(=O)c1ccc(OC)nc1)cn2C (configuration not stated),0.48,> 300,0.71,2.6,0.22,0.41,,,,,,,
Cn1cc(C2CC(c3ccc(Cl)cc3)=NN2C(=O)c2cccnc2)c2cc(Br)ccc21 (configuration not stated),8.1,> 300,7.65,19.4,5.8,5.2,,,,,,,
CC(=O)O[C@H]1C(=O)[C@@]2(C)[C@H]([C@H](OC(=O)c3ccccc3)[C@]3(O)C[C@H](OC(=O)[C@H](O)[C@@H](NC(=O)c4ccccc4)c4ccccc4)C(C)=C1C3(C)C)[C@]1(OC(C)=O)CO[C@@H]1C[C@@H]2O,,,,,,,inactive,inactive,,,,,
Cc1ccc(C(=O)N2N=C(c3ccccc3)CC2c2cn(C)c3ccccc23)cn1 (configuration not stated),4.01,154,1.19,13.2,1.22,2.39,,,,,,,
Cn1cc(C2CC(c3ccccc3)=NN2C(=O)c2cccnc2)c2cc(Br)ccc21 (configuration not stated),1.52,> 300,1.6,3.4,2.52,1.73,,,,,,,
COc1ccc2c(c1)c(C1CC(c3cc(OC)c(OC)c(OC)c3)=NN1C(=O)c1ccc(OC)nc1)cn2C (configuration not stated),> 10,> 300,> 10,> 40,> 10,> 10,,,,,,,
COc1ccc2c(c1)c(C1CC(c3ccccc3)=NN1C(=O)c1ccc(OC)nc1)cn2C (configuration not stated),0.99,> 300,1.11,2.9,1.33,1.1,,,,,,,
COc1ccc(C(=O)N2N=C(c3ccccc3)CC2c2cn(C)c3ccccc23)cn1 (configuration not stated),4.31,> 300,3.04,9.7,3.13,3.98,,,,,,,
Cn1cc(C2CC(c3ccccc3)=NN2C(=O)c2ccncc2)c2ccccc21 (configuration not stated),1.11,97.3,0.99,> 40,0.63,0.59,,,,,,,
COc1ccc(C2=NN(C(=O)c3cccnc3)C(c3cn(C)c4ccc(Br)cc34)C2)cc1OC (configuration not stated),1.17,> 300,2.38,5.6,2.45,2.09,,,,,,,
Cn1cc(C2CC(c3ccc(F)cc3)=NN2C(=O)c2cccnc2)c2cc(Br)ccc21 (configuration not stated),0.48,> 300,1.38,5.2,0.48,0.63,,,,,,,
COc1ccc2c(c1)c(C1CC(c3ccc(Br)cc3)=NN1C(=O)c1ccc(OC)nc1)cn2C (configuration not stated),6.96,> 300,> 10,19.3,> 10,> 10,,,,,,,
Cn1cc(C2CC(c3ccc(Br)cc3)=NN2C(=O)c2cccnc2)c2cc(Br)ccc21 (configuration not stated),11.8,> 300,> 10,18.4,6.91,> 10,,,,,,,
COc1ccc(C2=NN(C(=O)c3ccc(OC)nc3)C(c3cn(C)c4ccc(OC)cc34)C2)cc1 (configuration not stated),0.56,> 300,0.45,2.3,0.23,0.18,,,,,,,
COc1cccc(C2=NN(C(=O)c3cccnc3)C(c3cn(C)c4ccc(OC)cc34)C2)c1 (configuration not stated),0.81,125,1.02,2.1,0.91,1.27,,,,,,,
COc1cccc(C2=NN(C(=O)c3ccc(OC)nc3)C(c3cn(C)c4ccc(OC)cc34)C2)c1 (configuration not stated),0.13,> 300,0.47,1.9,0.19,0.34,,,,,,,
COc1ccc(/C=C\c2cc(OC)c(OC)c(OC)c2)cc1O [COMBRETASTATIN A4],0.14,> 300,0.31,2.1,0.17,0.092,,,Active,Active,0.59,918.61,Active
COc1ccc(C2=NN(C(=O)c3ccncc3)C(c3cn(C)c4ccc(Br)cc34)C2)cc1OC (configuration not stated),> 10,> 300,4.25,17.8,> 10,> 10,,,,,,,
Cn1cc(C2CC(c3ccccc3)=NN2C(=O)c2cccnc2)c2ccccc21 (configuration not stated),7.2,> 300,> 10,26.7,4.63,> 10,,,,,,,
COc1cc(C2=NN(C(=O)c3cccnc3)C(c3cn(C)c4ccc(Br)cc34)C2)cc(OC)c1OC (configuration not stated),> 10,131,> 10,> 40,> 10,> 10,,,,,,,
COc1cc(C2=NN(C(=O)c3ccc(C)nc3)C(c3cn(C)c4ccccc34)C2)cc(OC)c1OC (configuration not stated),0.18,> 300,0.23,2.3,0.31,0.21,,,,,,,
COc1ccc2c(c1)c(C1CC(c3ccccc3)=NN1C(=O)c1cccnc1)cn2C (configuration not stated),1.16,> 300,> 10,4.3,5.11,3.59,,,,,,,
Cn1cc(C2CC(c3ccccc3)=NN2C(=O)c2cccnc2Cl)c2ccccc21 (configuration not stated),> 10,> 300,> 10,> 40,> 10,> 10,,,,,,,
